A short description of assay [1]: Binding affinity to hairpin double stranded DNA AT base pair in sodium cacodylate buffer at pH 6.8 assessed as triplex-forming ability measuring melting temperature after by UV melting experiment. In short, it runs like this: (§1)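 TFO and hairpin dsDNA target, each strand at 1.89 μM final, in 10 mM sodium cacodylate (pH 6.8) with 100 mM KCl and 50 mM MgCl₂. Annealed in boiling water, then cooled slowly to 5 °C. Melting was followed at 260 nm from 5 to 90 °C at 0.5 °C/min. Tm was taken by the two-point average method, mean of three independent runs.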

Assay [2] is described as follows: Binding affinity to hairpin double stranded DNA GC base pair in sodium cacodylate buffer at pH 6.8 assessed as triplex-forming ability measuring melting temperature after by UV melting experiment. In outline: as §1
A short description of assay [3]: Binding affinity to hairpin double stranded DNA CG base pair in sodium cacodylate buffer at pH 6.8 assessed as triplex-forming ability measuring melting temperature after by UV melting experiment. In short, it runs like this:
as §1

A short description of assay [4]: Binding affinity to hairpin double stranded DNA TA base pair in sodium cacodylate buffer at pH 6.8 assessed as triplex-forming ability measuring melting temperature after by UV melting experiment. In outline: as §1

The results in this text go back to ChEMBL document CHEMBL2413013, “Triplex-forming ability of oligonucleotides containing 1-aryl-1,2,3-triazole nucleobases linked via a two atom-length spacer” (Bioorg Med Chem, 2013).

Molecules are shown by their SMILES.

Turning to `Cc1cn([C@H]2C[C@H](O[PH](OCCC#N)(OC[C@H]3O[C@@H](n4cc(C)c(=O)[nH]c4=O)C[C@@H]3O[PH](OCCC#N)(OC[C@H]3O[C@@H](n4cc(C)c(=O)[nH]c4=O)C[C@@H]3O[PH](OCCC#N)(OC[C@H]3O[C@@H](n4cc(C)c(=O)[nH]c4=O)C[C@@H]3O[PH](OCCC#N)(OC[C@H]3O[C@@H](n4cc(C)c(=O)[nH]c4=O)C[C@@H]3O[PH](OCCC#N)(OC(C)[C@H]3O[C@@H](n4ccc(N)nc4=O)C[C@@H]3O[PH](OCCC#N)(OC[C@H]3O[C@@H](n4cc(C)c(=O)[nH]c4=O)C[C@@H]3O[PH](OCCC#N)(OC[C@H]3O[C@@H](CCc4cn(-c5ccccc5)nn4)C[C@@H]3OP(=O)(O)OC[C@H]3O[C@@H](n4cc(C)c(=O)[nH]c4=O)C[C@@H]3O[PH](OCCC#N)(OC(C)[C@H]3O[C@@H](n4ccc(N)nc4=O)C[C@@H]3O[PH](OCCC#N)(OC[C@H]3O[C@@H](n4cc(C)c(=O)[nH]c4=O)C[C@@H]3O[PH](OCCC#N)(OC(C)[C@H]3O[C@@H](n4ccc(N)nc4=O)C[C@@H]3O[PH](OCCC#N)(OC[C@H]3O[C@@H](n4cc(C)c(=O)[nH]c4=O)C[C@@H]3O[PH](OCCC#N)(OC(C)[C@H]3O[C@@H](n4ccc(N)nc4=O)C[C@@H]3O[PH](OCCC#N)(OC[C@H]3O[C@@H](n4cc(C)c(=O)[nH]c4=O)C[C@@H]3O)N(C(C)C)C(C)C)N(C(C)C)C(C)C)N(C(C)C)C(C)C)N(C(C)C)C(C)C)N(C(C)C)C(C)C)N(C(C)C)C(C)C)N(C(C)C)C(C)C)N(C(C)C)C(C)C)N(C(C)C)C(C)C)N(C(C)C)C(C)C)N(C(C)C)C(C)C)N(C(C)C)C(C)C)N(C(C)C)C(C)C)[C@@H](CO)O2)c(=O)[nH]c1=O` (stereo partly drawn), the Tm in assay [1] is 21 °C; in assay [2] it was 20 °C; in assay [3], 24 °C; in assay [4], 22 °C.

Take `CC(=O)N1CCCc2ccc(-n3cc(CC[C@H]4C[C@H](OP(=O)(O)OC[C@H]5O[C@@H](n6cc(C)c(=O)[nH]c6=O)C[C@@H]5O[PH](OCCC#N)(OC(C)[C@H]5O[C@@H](n6ccc(N)nc6=O)C[C@@H]5O[PH](OCCC#N)(OC[C@H]5O[C@@H](n6cc(C)c(=O)[nH]c6=O)C[C@@H]5O[PH](OCCC#N)(OC(C)[C@H]5O[C@@H](n6ccc(N)nc6=O)C[C@@H]5O[PH](OCCC#N)(OC[C@H]5O[C@@H](n6cc(C)c(=O)[nH]c6=O)C[C@@H]5O[PH](OCCC#N)(OC(C)[C@H]5O[C@@H](n6ccc(N)nc6=O)C[C@@H]5O[PH](OCCC#N)(OC[C@H]5O[C@@H](n6cc(C)c(=O)[nH]c6=O)C[C@@H]5O)N(C(C)C)C(C)C)N(C(C)C)C(C)C)N(C(C)C)C(C)C)N(C(C)C)C(C)C)N(C(C)C)C(C)C)N(C(C)C)C(C)C)[C@@H](CO[PH](OCCC#N)(O[C@H]5C[C@H](n6cc(C)c(=O)[nH]c6=O)O[C@@H]5CO[PH](OCCC#N)(O[C@H]5C[C@H](n6ccc(N)nc6=O)O[C@@H]5C(C)O[PH](OCCC#N)(O[C@H]5C[C@H](n6cc(C)c(=O)[nH]c6=O)O[C@@H]5CO[PH](OCCC#N)(O[C@H]5C[C@H](n6cc(C)c(=O)[nH]c6=O)O[C@@H]5CO[PH](OCCC#N)(O[C@H]5C[C@H](n6cc(C)c(=O)[nH]c6=O)O[C@@H]5CO[PH](OCCC#N)(O[C@H]5C[C@H](n6cc(C)c(=O)[nH]c6=O)O[C@@H]5CO[PH](OCCC#N)(O[C@H]5C[C@H](n6cc(C)c(=O)[nH]c6=O)O[C@@H]5CO)N(C(C)C)C(C)C)N(C(C)C)C(C)C)N(C(C)C)C(C)C)N(C(C)C)C(C)C)N(C(C)C)C(C)C)N(C(C)C)C(C)C)N(C(C)C)C(C)C)O4)nn3)cc21` (stereo partly drawn): the Tm in assay [1] was 21 °C; in assay [2], 21 °C; in assay [3], 26 °C; in assay [4] it was 27 °C.
